KCNQ1 act = potentiates or activates the human KCNQ1 potassium channel; P51787; CHO-K1 KCNQ1, thallium flux FluxOR fluorescence; stronger effect = higher value; B-score at 10 µM; 310,000 compounds, 0.35% hits;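 active means fluorescence ratio B-score, a plate-corrected score, at least three library SD, with initial intensity B-score within 5 SD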
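assay system = CHO-K1 cells stably expressing KCNQ1 | medium = assay buffer, equal DMSO in all wells | timing = 37 °C overnight plating, 90-min dark dye load, 20-min compound pretreatment | measured by = kinetic FluxOR thallium fluorescence, 10-s 1-Hz baseline, 110-s post-stimulus read | measure = fluorescence change relative to baseline, converted to B score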
KCNQ1 inh = blocks the human KCNQ1 potassium channel; B-score at 10 µM; CHO-K1 KCNQ1, FluxOR thallium flux fluorescence; stronger effect = higher value; 310,000 compounds, 1.3% hits;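 active means compounds whose thallium flux B-score, printed positive for inhibition, exceeds three library SD while starting fluorescence stays within three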;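 further: channel opened by potassium depolarization with thallium stimulus after 20 min compound exposure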
hERG rescue = shields human hERG channel from block by proarrhythmic agents | activation (rescue from dofetilide block), less the hit threshold, % at 10 µM | CHO-hERG, FluxOR thallium flux, dofetilide IC70 present | AID 1511 | Q12809 | 310,000 compounds, 0.51% hits;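 active means activation above the mean of controls blocked by dofetilide plus 5 SD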;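 further: thallium influx through hERG after potassium depolarization seen as dye fluorescence rise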
Target sequence (Q12809 whole entry, looked up): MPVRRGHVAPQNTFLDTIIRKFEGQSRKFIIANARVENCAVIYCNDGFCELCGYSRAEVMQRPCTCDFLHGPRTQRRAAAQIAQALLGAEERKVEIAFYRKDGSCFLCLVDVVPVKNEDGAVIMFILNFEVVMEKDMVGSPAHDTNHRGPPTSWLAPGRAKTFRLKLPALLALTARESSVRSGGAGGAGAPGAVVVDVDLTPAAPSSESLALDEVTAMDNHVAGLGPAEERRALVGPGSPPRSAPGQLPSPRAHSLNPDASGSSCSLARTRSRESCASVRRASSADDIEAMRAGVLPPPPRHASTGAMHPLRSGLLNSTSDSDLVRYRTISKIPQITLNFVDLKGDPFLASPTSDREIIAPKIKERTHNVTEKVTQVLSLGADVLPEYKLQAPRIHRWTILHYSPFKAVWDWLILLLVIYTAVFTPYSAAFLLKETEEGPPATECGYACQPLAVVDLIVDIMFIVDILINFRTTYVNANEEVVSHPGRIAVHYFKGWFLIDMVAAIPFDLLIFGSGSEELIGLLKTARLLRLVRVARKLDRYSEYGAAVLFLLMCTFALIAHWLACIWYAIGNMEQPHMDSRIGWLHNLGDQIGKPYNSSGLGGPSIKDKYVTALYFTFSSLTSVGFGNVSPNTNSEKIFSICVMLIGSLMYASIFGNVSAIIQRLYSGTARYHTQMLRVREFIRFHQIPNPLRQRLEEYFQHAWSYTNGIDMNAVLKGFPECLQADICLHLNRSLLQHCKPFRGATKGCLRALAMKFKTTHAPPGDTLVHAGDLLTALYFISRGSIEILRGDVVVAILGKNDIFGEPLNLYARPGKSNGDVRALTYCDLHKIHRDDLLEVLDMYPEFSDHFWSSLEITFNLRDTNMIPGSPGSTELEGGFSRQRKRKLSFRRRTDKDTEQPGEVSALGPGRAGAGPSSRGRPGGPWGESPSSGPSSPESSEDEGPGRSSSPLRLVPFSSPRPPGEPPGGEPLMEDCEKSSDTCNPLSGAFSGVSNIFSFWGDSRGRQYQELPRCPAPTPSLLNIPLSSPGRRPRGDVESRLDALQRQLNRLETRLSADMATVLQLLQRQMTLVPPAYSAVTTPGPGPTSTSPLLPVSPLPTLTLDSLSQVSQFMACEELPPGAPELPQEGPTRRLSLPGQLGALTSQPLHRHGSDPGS
KCNK9 inh = blocks the human KCNK9 two-pore domain potassium channel; HEK293 KCNK9, FluxOR thallium flux fluorescence; stronger effect = lower value; B-score at 10 µM; 310,000 compounds, 1.2% hits;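 active means ratio B-score over 3 SD below the library mean, with starting fluorescence within 5 SD of its mean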;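 further: negative B-score means less thallium flux so channel inhibition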
KCNK3 block = human KCNK3 channel inhibition, primary screen | O14649 | AID 602410 | CHO-KCNK3 thallium flux, FluxOR fluorescence; stronger effect = lower value | B-score at 10 µM | 340,000 compounds, 0.84% hits;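 active means B-score under library mean minus 4 SD, starting fluorescence ratio at most library mean plus 5 SD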;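 further: more negative B-score means stronger inhibition of thallium flux through KCNK3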
Kir21 inh = inhibitors of mouse Kir2.1 inward-rectifier potassium channel. P35561. HEK293-Kir2.1, FluxOR thallium flux fluorescence; stronger effect = lower value. B-score at 10 µM. 310,000 compounds, 0.85% hits. AID 1672;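 active means fluorescence ratio B-score at or below minus 3 SD of library scores, with starting-brightness B-score within 2 SD, cut at about -4.2 in these data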;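 further: channel flux triggered by added potassium and thallium sulfate stimulus; B-score of peak minus minimum fluorescence over baseline after thallium stimulus; more negative B-score means stronger Kir2.1 block with less thallium influx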
KCNK9 inh conf = confirmation of human KCNK9 potassium channel inhibitors; shares compounds with KCNK9 inh; HEK293 KCNK9 cells, FluxOR thallium flux fluorescence; inhibition, % at 10 µM; 4,900 compounds, 43% hits; AID 492992;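 active means thallium signal inhibited by more than 5 SD of the compound-free buffer control wells, on both duplicate plates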;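 further: 0% = assay buffer control wells without compound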
Kir2-1 spec = tests whether KCNK9 modulators also affect mouse Kir2.1 | shares compounds with KCNK9 inh | Kir2.1 cells, FluxOR thallium flux fluorescence | inhibition, % at 10 µM | 4,900 compounds, 4% hits;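 active means thallium signal drop more than 5 SD beyond the mean of the no-compound control wells, seen in both duplicate plates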;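 further: signal is fluorescence rise after thallium addition divided by baseline fluorescence; plate controls were assay buffer only for no effect and full block by chlorpromazine control for full effect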
HEK293 Tl ctr = non-induced cell nonspecific activity of KCNK9 modulators; shares compounds with KCNK9 inh; non-induced KCNK9-HEK293, FluxOR thallium flux; inhibition, % at 10 µM; 4,900 compounds, 40% hits; AID 492997;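 active means thallium signal drop beyond 5 SD of the untreated control mean, on both duplicate plates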;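 further: plate controls were buffer only IC0 wells for no effect and SID17386958 at its maximal inhibitory level for full effect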
* marks the source's active call; other numbers are inactive results; i = inactive; x = no result shown. Only some compounds are listed: those with a hit (about 3.8% of all), similar ones and a draw of the others.

SMILES	KCNQ1 act	KCNQ1 inh	hERG rescue	KCNK9 inh	KCNK3 block	Kir21 inh	KCNK9 inh conf	Kir2-1 spec	HEK293 Tl ctr
Cn1c(=O)c(C(=O)NCCCc2ccccc2)c(O)c2ccccc21	i	i	-1	i	i	-0.71	i	i	28%*
Cc1ccc(NS(=O)(=O)c2cccc3cccnc23)cc1Cl	i	i	-6	i	i	-0.55	x	x	x
CN(C)c1nc(SCc2ccc(Cl)cc2)nc2c1CCCC2	i	i	-10	-9.9*	i	1.8	34%*	i	56%*
COC(=O)c1ccccc1NC(=O)c1sc(=S)n(C)c1N	i	i	-1	i	i	1.7	x	x	x
Oc1ccc(N2CCN(c3nc(-c4cccs4)nc4ccccc34)CC2)cc1	i	i	-12	-8.4*	i	0.91	i	i	i
CSc1ccc(C(=O)C2CCCN(Cc3cccn3-c3cccnc3)C2)cc1 (stereo unspecified)	i	i	-1	i	i	-3.3	i	i	i
CC1CC(C)CN(S(=O)(=O)c2ccc3c(c2)CC(C)N3C(=O)C2CC2)C1 (stereo unspecified)	i	i	-9	i	i	-0.69	i	i	i
S=C(NCC1CCCCC1)Nc1cccnc1	i	i	-4	i	i	2.1	x	x	x
CSc1nnc(Cn2c(=O)sc3ccccc32)n1-c1ccccc1C	i	i	-9	i	i	-0.01	x	x	x
O=C(OC(c1ccccc1)c1nccc2ccccc12)c1cccc([N+](=O)[O-])c1 (stereo unspecified)	i	7*	-12	-13*	i	0.88	40%*	i	48%*
CC1CCCN(C(=O)Cn2c(=O)oc3cc(S(=O)(=O)N4CCCCC4)ccc32)C1 (stereo unspecified)	x	x	x	x	i	x	x	x	x
O=C(NNc1ccccc1C(F)(F)F)c1sccc1Br	i	i	-7	-8.7*	i	-0.96	44%*	i	i
COc1ccc(C[C@H]2CN3C(=NC[C@@H]3Cc3ccc(O)cc3)N2CCNC(=O)c2ccc(C)c(Br)c2)cc1	i	i	-21	i	i	-3.9	x	x	x
O=C(O)COc1ccc(/C=C/c2nc(-c3ccccc3O)n[nH]2)cc1	i	i	-7	i	i	0.59	x	x	x
O=C(O)CN1C(=O)/C(=C\c2cc([N+](=O)[O-])ccc2OCc2ccccc2Cl)SC1=S	i	i	-5	i	i	-0.74	i	i	i
Cc1ccccc1-c1nnc(SCC(=O)Nc2c(C)n(C)n(-c3ccccc3)c2=O)o1	i	i	-9	i	i	0.3	x	x	x
CC1(C)Cc2ccccc2C(N/N=C/c2ccc(Cl)cc2)=N1	i	i	-12	i	i	-0.03	i	i	i
O=C(c1ccc2c3c(cccc13)CC2)C1CCCN(Cc2cccnc2)C1 (stereo unspecified)	i	i	-13	i	i	0.02	i	i	i
O=C1c2ccccc2C(=O)N1CCCCSc1nc2ccccc2o1	i	i	-6	i	i	1.1	i	i	i
CN(C)C(CNc1ncnc2sc3c(c12)CCCCC3)c1ccco1 (stereo unspecified)	i	i	-4	i	i	-0.67	i	i	i
COC(=O)CSc1nc2c(c(-c3ccc(C)o3)c1C#N)CCCC2	i	i	-3	i	i	0.01	x	x	x
Cc1csc2nc(CSc3nc4ccccc4o3)c(Br)n12	i	i	-3	-12*	i	-0.17	i	i	46%*
CC(CNC(=O)CCC(=O)N1CCOc2ccccc21)c1ccccc1 (stereo unspecified)	i	i	-5	i	i	0.3	x	x	x
CSc1nsc(SCC(=O)Nc2ccccn2)n1	i	i	-9	i	i	1.7	x	x	x
CCN1CCN(c2nc(-c3cccs3)nc3ccccc23)CC1	i	i	-13	i	i	-1.3	x	x	x
SMILES	KCNQ1 act	KCNQ1 inh	hERG rescue	KCNK9 inh	KCNK3 block	Kir21 inh	KCNK9 inh conf	Kir2-1 spec	HEK293 Tl ctr
Cc1ccc(-c2nnc(N3CCCCC3)c3ccccc23)cc1S(=O)(=O)NCC1CCCO1 (stereo unspecified)	i	i	-20	-12*	i	-0.26	i	i	i
O=C(CS(=O)(=O)c1ccccc1)Nc1ccc(Cl)cn1	i	i	-5	i	i	-0.85	x	x	x
CCC(C(=O)Nc1ccccc1N1CCCC1)c1ccccc1 (stereo unspecified)	i	i	-9	i	i	-1.8	x	x	x
Cc1cc(OC(=O)c2ccccc2)n(CCC#N)n1	i	i	-1	i	i	0.87	x	x	x
COc1ccc(C(=O)N2c3cc4c(cc3C(C)=CC2(C)C)OCO4)cc1	i	i	-9	-11*	i	2.2	26%*	i	42%*
O=C(Nc1cccc(O)c1)c1noc2c1CCc1ccccc1-2	i	i	-2	i	i	0.32	x	x	x
COc1ccccc1OCc1ccc(C(=O)Nc2ccccc2F)cc1	i	i	-3	i	i	-1.2	x	x	x
Cc1cccc(OCCn2c(-c3ccco3)nc3ccccc32)c1	i	i	-18	-10*	i	-1.9	30%*	i	34%*
CCC(c1nnnn1Cc1ccco1)N(CCc1ccccc1)Cc1cc2cc(C)ccc2[nH]c1=O (stereo unspecified)	i	i	-7	i	i	-3.1	x	x	x
Cc1ccc(SCC(=O)O/N=C(\N)c2ccc([N+](=O)[O-])cc2)cc1	i	i	-10	i	i	-0.87	i	i	i
COC(=O)C1=NN(C(=O)c2cccc(Br)c2)C(O)(c2ccc(Cl)cc2)C1 (stereo unspecified)	82*	i	59*	i	i	-0.85	i	i	i
COc1ccc(C(=O)c2cccc(C(=O)c3ccc(OC)c(C)c3)c2)cc1C	i	i	-10	i	i	-0.08	i	i	i

Screening data (PubChem)
